Assay results taken from ChEMBL document CHEMBL4368913, “Design, Synthesis, and Biological Evaluation of 6-Substituted Thieno[3,2- d]pyrimidine Analogues as Dual Epidermal Growth Factor Receptor Kinase and Microtubule Inhibitors” (J Med Chem, 2019).

Columns and labels:
[1] = system: A549; assay: Antiproliferative activity against human A549 cells after 72 hrs by MTT assay; assay type: functional, cell-based; settings: A549, 72 h
[2] = system: HeLa; assay: Antiproliferative activity against human HeLa cells after 72 hrs by MTT assay; assay type: functional, cell-based
[3] = system: HT-29; assay: Antiproliferative activity against human HT-29 cells after 72 hrs by MTT assay; assay type: functional, cell-based; settings: HT-29, 72 h
[4] = system: Jurkat; assay: Antiproliferative activity against human Jurkat cells after 72 hrs by MTT assay; assay type: functional, cell-based
In short: (§1)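 Cells in medium with 10% FBS, seeded at 8×10^3 per well, 18 h at 37 °C, 5% CO2, then graded compound concentrations (DMSO ≤0.25%) for 72 h. Viability by MTT. […] Mean ± SE of dose-response curves from at least three independent experiments.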

[5] = system: RS4-11; assay: Antiproliferative activity against human RS4:11 cells after 72 hrs by MTT assay; assay type: functional, cell-based; settings: RS4-11, 72 h; in short: as §1
[6] = target: Tubulin (Bos taurus, UniProt Q6B856+Q862L2+Q862F3); assay: Inhibition of bovine brain tubulin polymerization after 20 mins
In short: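 Bovine brain tubulin (10 μM) preincubated with varying compound concentrations in 0.8 M monosodium glutamate, pH 6.6, at 30 °C, then chilled to 0 °C. 0.4 mM GTP added, mixtures warmed to 30 °C, assembly followed by turbidity at 350 nm.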

[7] = target: Tubulin (Bos taurus) (UniProt Q6B856+Q862L2+Q862F3); assay: Inhibition of [3H]-colchicine binding to bovine brain tubulin at 1 to 5 uM after 20 mins relative to control
In short: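 Colchicine-binding inhibition in mixtures of 1 μM tubulin, 5 μM [3H]colchicine and test compound at 1 or 5 μM.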

[8] = target: Epidermal growth factor receptor (Homo sapiens, UniProt P00533); assay: Inhibition of wild type EGFR (unknown origin) by bioluminescent ADP-glo kinase assay
Sequence of Epidermal growth factor receptor (P00533 whole entry): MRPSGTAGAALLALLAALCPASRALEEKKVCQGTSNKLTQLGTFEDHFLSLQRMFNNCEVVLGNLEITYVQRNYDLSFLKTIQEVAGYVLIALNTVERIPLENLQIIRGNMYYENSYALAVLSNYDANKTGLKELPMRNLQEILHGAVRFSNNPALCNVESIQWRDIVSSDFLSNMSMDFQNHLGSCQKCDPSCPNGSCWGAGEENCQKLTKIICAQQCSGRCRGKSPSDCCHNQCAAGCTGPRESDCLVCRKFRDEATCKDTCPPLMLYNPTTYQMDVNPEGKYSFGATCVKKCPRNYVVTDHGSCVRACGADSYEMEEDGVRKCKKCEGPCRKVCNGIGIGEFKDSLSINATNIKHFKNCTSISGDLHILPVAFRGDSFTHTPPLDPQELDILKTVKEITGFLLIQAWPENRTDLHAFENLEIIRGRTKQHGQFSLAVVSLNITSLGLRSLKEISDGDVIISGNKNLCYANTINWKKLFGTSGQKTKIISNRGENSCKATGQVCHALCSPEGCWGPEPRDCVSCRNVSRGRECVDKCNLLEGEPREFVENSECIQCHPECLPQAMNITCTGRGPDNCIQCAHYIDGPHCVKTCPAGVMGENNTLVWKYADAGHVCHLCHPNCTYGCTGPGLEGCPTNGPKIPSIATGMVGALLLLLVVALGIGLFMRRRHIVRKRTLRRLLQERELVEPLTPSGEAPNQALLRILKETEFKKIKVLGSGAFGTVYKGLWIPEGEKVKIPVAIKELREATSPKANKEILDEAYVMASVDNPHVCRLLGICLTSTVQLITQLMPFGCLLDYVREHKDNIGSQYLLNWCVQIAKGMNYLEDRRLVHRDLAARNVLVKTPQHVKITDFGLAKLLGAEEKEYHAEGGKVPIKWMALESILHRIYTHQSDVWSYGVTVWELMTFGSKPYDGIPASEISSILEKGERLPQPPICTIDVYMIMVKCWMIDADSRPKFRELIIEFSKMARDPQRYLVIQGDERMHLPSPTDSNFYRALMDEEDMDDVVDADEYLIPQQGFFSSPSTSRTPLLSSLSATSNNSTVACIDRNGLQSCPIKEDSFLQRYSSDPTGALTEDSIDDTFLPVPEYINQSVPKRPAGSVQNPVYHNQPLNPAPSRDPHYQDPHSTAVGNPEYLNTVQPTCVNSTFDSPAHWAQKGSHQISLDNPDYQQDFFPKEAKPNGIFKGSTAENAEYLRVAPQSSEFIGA

[9] = target: T1, Vascular endothelial growth factor receptor 2 (Homo sapiens, UniProt P35968); assay: Inhibition of wild type VEGFR2 (unknown origin) by bioluminescent ADP-glo kinase assay
T1 sequence (P35968 whole entry): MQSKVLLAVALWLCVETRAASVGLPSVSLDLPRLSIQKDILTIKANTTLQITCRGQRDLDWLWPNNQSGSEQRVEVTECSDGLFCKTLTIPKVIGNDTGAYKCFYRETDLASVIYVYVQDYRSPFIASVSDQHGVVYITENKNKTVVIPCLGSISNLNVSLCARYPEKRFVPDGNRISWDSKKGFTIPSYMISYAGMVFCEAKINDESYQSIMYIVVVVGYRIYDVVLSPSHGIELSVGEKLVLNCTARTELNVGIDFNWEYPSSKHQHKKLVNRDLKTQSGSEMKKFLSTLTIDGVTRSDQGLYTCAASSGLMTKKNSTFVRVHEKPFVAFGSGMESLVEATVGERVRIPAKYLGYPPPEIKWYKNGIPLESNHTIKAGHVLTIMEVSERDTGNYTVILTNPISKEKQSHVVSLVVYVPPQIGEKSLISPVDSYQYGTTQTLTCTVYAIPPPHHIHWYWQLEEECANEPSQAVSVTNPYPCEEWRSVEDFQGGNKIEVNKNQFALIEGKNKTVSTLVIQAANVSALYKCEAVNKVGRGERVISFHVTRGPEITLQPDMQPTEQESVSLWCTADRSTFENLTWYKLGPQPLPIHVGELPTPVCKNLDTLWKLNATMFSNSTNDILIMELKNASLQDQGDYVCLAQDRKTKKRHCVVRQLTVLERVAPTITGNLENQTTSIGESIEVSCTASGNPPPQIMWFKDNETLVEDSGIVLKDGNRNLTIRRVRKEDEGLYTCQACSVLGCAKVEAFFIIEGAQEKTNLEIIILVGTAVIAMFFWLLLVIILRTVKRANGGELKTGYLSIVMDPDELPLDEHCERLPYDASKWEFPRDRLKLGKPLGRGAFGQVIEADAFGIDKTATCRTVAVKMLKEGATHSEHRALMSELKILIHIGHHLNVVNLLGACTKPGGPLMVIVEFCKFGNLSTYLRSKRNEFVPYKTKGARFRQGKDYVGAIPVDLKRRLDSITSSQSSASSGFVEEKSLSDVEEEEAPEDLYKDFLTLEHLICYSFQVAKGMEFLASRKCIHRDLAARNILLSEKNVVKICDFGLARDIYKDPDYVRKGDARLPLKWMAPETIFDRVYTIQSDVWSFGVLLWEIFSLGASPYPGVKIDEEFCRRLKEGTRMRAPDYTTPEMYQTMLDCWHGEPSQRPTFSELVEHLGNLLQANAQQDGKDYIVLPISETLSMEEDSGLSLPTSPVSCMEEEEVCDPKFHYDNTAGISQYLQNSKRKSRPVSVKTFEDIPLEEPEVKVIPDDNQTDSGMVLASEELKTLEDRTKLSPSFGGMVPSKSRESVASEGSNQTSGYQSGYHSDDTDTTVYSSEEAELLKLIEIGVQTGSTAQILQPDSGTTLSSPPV

[10] = target: T1, Vascular endothelial growth factor receptor 2; assay: Inhibition of VEGFR2 (unknown origin)
[11] = system: B16; assay: Antitumor activity against mouse B16 cells allografted in C57BL/6 mouse assessed as reduction in tumor burden at 30 mg/kg, ip dosing starting on day 9 post tumor injection administered […] on day 9,11, 13 and 15 relative to control; assay type: functional; parameters: scale not given: the % may be the effect or the level left
In short: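 Male C57BL/6 mice, six weeks old, given 2.5×10^5 BL6-B16 murine melanoma cells subcutaneously in the dorsolateral flank in PBS. Once tumours were palpable, compound in 50 µL DMSO was given intraperitoneally every other day from day 9 (days 9, 11, 13, 15); controls received vehicle. Tumour volume compared with control; 5 animals per group; mean ± SEM.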

Question: With `COc1ccc(-c2cc3ncnc(Nc4cc(OC)c(OC)c(OC)c4)c3s2)cc1` as the molecule, how does the IC50 [1] read?
Answer: Its IC50 is 430 nM.

Question: And the IC50 [2]?
Answer: The IC50 was 170 nM.

Question: And the IC50 [3]?
Answer: The IC50 was 60 nM.

Question: What about the IC50 [4] of the same molecule?
Answer: The IC50 was 5 nM.

Question: What about the IC50 [5] of the same molecule?
Answer: Its IC50 is 4 nM.

Question: And the IC50 [6]?
Answer: Its IC50 is 2800 nM.

Question: And the inhibition [7]?
Answer: The inhibition was 31%.

Question: What about the IC50 [8] of the same molecule?
Answer: The IC50 was 52 nM.

Question: And the IC50 [9]?
Answer: The IC50 was > 1000 nM.

Question: Which results are given for `COc1cc(Nc2ncnc3cc(-c4cccs4)sc23)cc(OC)c1OC`?
Answer: IC50 [1]: 5100 nM; IC50 [2]: 1700 nM; IC50 [3]: 210 nM; IC50 [4]: 80 nM; IC50 [5]: 360 nM; IC50 [6]: 18000 nM; IC50 [8]: 2.5 nM; IC50 [9]: > 1000 nM

Question: With `COc1cc(Nc2ncnc3cc(-c4ccc([N+](=O)[O-])cc4)sc23)cc(OC)c1OC` as the molecule, how does the IC50 [1] read?
Answer: The IC50 was 1100 nM.

Question: What about the IC50 [2] of the same molecule?
Answer: Its IC50 is 4900 nM.

Question: And the IC50 [3]?
Answer: The IC50 was 6300 nM.

Question: And the IC50 [4]?
Answer: Its IC50 is 2000 nM.

Question: And the IC50 [5]?
Answer: The IC50 was 1300 nM.

Question: For `COc1cc(Nc2ncnc3cc(-c4ccc(F)cc4)sc23)cc(OC)c1OC`, which IC50 [1] is on record?
Answer: The IC50 was 13500 nM.

Question: And the IC50 [2]?
Answer: Its IC50 is 450 nM.

Question: What about the IC50 [3] of the same molecule?
Answer: The IC50 was 1900 nM.

Question: And the IC50 [4]?
Answer: Its IC50 is 260 nM.

Question: What about the IC50 [5] of the same molecule?
Answer: The IC50 was 1900 nM.

Question: For `c1ccc(-c2cc3ncnc(Nc4ccc5[nH]ccc5c4)c3s2)cc1`, which IC50 [10] is on record?
Answer: The IC50 was 80 nM.

Question: With `COc1cc(Nc2ncnc3cc(-c4ccc(I)cc4)sc23)cc(OC)c1OC` as the molecule, how does the IC50 [1] read?
Answer: Its IC50 is 770 nM.

Question: What about the IC50 [2] of the same molecule?
Answer: The IC50 was 280 nM.

Question: What about the IC50 [3] of the same molecule?
Answer: The IC50 was 250 nM.

Question: And the IC50 [4]?
Answer: Its IC50 is 300 nM.

Question: What about the IC50 [5] of the same molecule?
Answer: The IC50 was 170 nM.

Question: And the IC50 [6]?
Answer: Its IC50 is 2500 nM.

Question: What about the inhibition [7] of the same molecule?
Answer: The inhibition was 35%.

Question: And the IC50 [8]?
Answer: Its IC50 is 10 nM.

Question: And the IC50 [9]?
Answer: The IC50 was > 1000 nM.

Question: With `COc1ccc(/C=C\c2cc(OC)c(OC)c(OC)c2)cc1OP(=O)([O-])[O-].[Na+].[Na+]` [FOSBRETABULIN DISODIUM] as the molecule, how does the Activity [11] read?
Answer: The Activity was 34.9%.
